Calls of active or inactive are those of the source. The rule behind the calls is not given here.
Experiments:
[1] = Plasma clearance in rat at 0.2 mg/kg, iv administered as cassette dose; type: ADME, organism-based
Cytochrome P450 2D6 = Cytochrome P450 2D6 (Homo sapiens, UniProt P10635); test: Inhibition of CYP2D6 in human liver microsomes by cocktail assay; type: ADME
Outline: (§1)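 Human liver microsome cocktail incubation with probe substrates for four P450s; inhibition of each isoform measured.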

[2] = target: 5-hydroxytryptamine receptor 2B (Homo sapiens) (UniProt P41595); test: Agonist activity at 5HT2B receptor (unknown origin) up to 10 uM
Sequence of 5-hydroxytryptamine receptor 2B (Homo sapiens) (P41595 whole entry): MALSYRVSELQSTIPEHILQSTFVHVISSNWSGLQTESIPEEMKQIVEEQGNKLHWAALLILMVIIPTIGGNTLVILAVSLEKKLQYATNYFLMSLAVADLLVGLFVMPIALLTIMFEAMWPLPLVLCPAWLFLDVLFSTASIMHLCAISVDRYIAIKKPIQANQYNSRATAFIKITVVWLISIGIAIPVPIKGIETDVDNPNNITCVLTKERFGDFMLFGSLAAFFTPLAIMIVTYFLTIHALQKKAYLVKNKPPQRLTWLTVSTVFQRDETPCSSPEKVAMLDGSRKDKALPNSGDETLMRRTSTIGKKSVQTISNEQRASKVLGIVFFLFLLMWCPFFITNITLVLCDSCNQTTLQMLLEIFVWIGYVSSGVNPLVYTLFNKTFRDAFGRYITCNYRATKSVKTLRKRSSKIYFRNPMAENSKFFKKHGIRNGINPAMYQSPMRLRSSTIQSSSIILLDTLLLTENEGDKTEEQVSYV

[3] = Volume of distribution at steady state in rat at 1 mg/kg, iv and 3 mg/kg, po; type: ADME, organism-based; conditions: in vivo, read-out: Vdss
Outline: (§2)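 Rat IV PK, n = 2, 1.0 mg/kg as solution in 10% EtOH, 50% PEG 400, 40% saline (1 mg/mL); oral arm 3.0 mg/kg as fine microsuspension in 0.1% Tween 80 and 0.5% methyl cellulose in H2O (0.3 mg/mL).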

[4] = AUC (0 to infinity) in mouse at 10 mg/kg, ip; type: ADME, organism-based; design: dose 10 mg/kg, time infinity, route intraperitoneal; conditions: in vivo
Plasma [5] = test: Fraction unbound in rat plasma; type: ADME, cell-free
[6] = Plasma clearance in rat at 1 mg/kg, iv and 3 mg/kg, po; type: ADME, organism-based
Outline: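 Rat PK, n = 2 each route. IV: 1.0 mg/kg as solution in 10% EtOH, 50% PEG 400, 40% saline (1 mg/mL). Oral: 3.0 mg/kg as fine microsuspension in 0.1% Tween 80 and 0.5% methyl cellulose in H2O (0.3 mg/mL). Plasma clearance and bioavailability derived from plasma levels.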

MDCK [7] = test: Apparent permeability from apical to basolateral side in MDCK cells expressing human MDR1 gene; type: ADME, cell-based, Canis lupus familiaris; conditions: dog
Outline: (§3)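 Permeability and P-gp efflux measured in MDCK cells transfected with human MDR1 gene.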

Cytochrome P450 2C9 = Cytochrome P450 2C9 (Homo sapiens, UniProt P11712); test: Inhibition of CYP2C9 in human liver microsomes by cocktail assay; type: ADME; outline: as §1
Sequence of Cytochrome P450 2C9 (P11712 whole entry): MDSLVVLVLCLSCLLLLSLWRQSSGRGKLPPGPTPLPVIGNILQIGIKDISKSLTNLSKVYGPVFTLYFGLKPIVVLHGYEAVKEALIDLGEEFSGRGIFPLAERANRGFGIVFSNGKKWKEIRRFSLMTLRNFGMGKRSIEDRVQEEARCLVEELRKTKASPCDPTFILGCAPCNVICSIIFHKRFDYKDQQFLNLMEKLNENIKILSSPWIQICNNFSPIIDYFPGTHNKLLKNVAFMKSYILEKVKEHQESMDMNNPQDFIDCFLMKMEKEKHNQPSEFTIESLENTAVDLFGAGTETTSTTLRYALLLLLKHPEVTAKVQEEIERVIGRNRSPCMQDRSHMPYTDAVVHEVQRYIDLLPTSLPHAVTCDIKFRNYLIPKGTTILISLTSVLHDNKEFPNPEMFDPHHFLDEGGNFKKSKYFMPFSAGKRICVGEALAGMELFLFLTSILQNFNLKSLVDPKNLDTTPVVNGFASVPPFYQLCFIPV

[8] = target: Metabotropic glutamate receptor 3 (Rattus norvegicus) (UniProt P31422); test: Negative allosteric modulation of rat mGlu3 receptor assessed as amplitude response at 30 uM relative to glutamate
Outline: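 Calcium mobilization in cell line stably expressing rat mGlu3 with promiscuous Gα15; fluorescence read-out; amplitude of glutamate response with 30 μM test compound expressed as percentage of maximal response (100 μM glutamate); average of n = 3.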

[9] = Cmax in mouse at 10 mg/kg, ip; type: ADME, organism-based; design: dose 10 mg/kg, route intraperitoneal; conditions: in vivo
[10] = target: Metabotropic glutamate receptor 3 (Rattus norvegicus, UniProt P31422); test: Negative allosteric modulation of rat mGlu3 receptor assessed as calcium mobilization by cell based fluorescence assay; type: functional
Sequence of Metabotropic glutamate receptor 3 (P31422 whole entry): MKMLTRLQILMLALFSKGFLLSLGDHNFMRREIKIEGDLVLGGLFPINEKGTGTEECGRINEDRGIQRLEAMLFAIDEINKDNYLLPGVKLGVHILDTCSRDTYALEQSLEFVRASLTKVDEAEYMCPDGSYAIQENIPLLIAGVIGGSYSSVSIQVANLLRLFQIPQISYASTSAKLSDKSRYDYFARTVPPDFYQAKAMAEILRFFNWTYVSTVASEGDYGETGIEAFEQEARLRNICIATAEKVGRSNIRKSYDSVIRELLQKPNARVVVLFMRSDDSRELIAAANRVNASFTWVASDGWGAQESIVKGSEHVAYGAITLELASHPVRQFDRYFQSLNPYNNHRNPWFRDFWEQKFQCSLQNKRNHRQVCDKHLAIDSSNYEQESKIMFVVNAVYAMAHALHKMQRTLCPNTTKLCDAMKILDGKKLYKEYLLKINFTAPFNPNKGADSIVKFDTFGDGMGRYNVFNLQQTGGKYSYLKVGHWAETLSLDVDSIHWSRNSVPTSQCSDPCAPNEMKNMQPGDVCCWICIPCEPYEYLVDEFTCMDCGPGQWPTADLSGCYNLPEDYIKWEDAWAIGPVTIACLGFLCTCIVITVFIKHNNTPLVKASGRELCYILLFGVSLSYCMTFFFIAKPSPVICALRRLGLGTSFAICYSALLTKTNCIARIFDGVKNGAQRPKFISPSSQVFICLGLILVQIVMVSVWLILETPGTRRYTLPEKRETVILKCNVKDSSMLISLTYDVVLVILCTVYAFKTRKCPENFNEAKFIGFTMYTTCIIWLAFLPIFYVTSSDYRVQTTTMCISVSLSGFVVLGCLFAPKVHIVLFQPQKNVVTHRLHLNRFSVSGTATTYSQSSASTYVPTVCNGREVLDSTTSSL
Outline: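 Cell line stably expressing rat mGlu3 with the promiscuous G-protein Gα15. Calcium mobilization with fluorescence read-out, inhibition of the glutamate response. Full concentration-response curves, top concentration 30 μM. % Glu Max is the response with 30 μM test compound as a percentage of the maximal response to 100 μM glutamate. Values averaged over n-3.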

Cytochrome P450 1A2 = target: T1, Cytochrome P450 1A2 (Homo sapiens, UniProt P05177); test: Inhibition of CYP1A2 in human liver microsomes by cocktail assay; type: ADME
T1 sequence (P05177 whole entry): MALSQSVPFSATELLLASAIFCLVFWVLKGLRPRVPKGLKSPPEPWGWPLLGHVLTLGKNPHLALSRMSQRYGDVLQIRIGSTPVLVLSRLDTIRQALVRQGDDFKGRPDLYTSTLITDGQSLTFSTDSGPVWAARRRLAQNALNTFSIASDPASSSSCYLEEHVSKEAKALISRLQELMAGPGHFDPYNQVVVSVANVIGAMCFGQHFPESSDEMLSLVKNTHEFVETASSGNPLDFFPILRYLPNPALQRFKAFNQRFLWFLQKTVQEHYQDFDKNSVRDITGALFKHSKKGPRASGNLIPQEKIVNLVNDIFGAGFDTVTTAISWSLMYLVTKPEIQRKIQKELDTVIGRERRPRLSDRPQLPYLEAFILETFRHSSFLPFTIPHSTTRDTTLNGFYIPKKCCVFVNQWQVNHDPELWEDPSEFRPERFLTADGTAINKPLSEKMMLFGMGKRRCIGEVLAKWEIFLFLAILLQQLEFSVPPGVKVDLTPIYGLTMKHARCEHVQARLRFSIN

[11] = Cmax in rat at 10 mg/kg, ip; type: ADME, organism-based; design: dose 10 mg/kg, route intraperitoneal; conditions: in vivo
in vivo [12] = conditions: mouse, ip, 10 mg/kg
MDCK [13] = test: Apparent permeability from basolateral to apical side in MDCK cells expressing human MDR1 gene; type: ADME, cell-based, Canis lupus familiaris; conditions: dog; outline: as §3
[14] = target: 5-hydroxytryptamine receptor 2B (Homo sapiens) (UniProt P41595); test: Binding affinity to 5HT2B receptor (unknown origin) at 10 uM by radioligand binding assay
[15] = Half life in rat at 0.2 mg/kg, iv administered as cassette dose; type: ADME, organism-based; conditions: in vivo
[16] = Plasma concentration in mouse at 10 mg/kg, ip after 30 mins; type: ADME, organism-based
Outline: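 Single time-point tissue distribution in mice. Dosed IP as a fine microsuspension in 0.1% Tween 80 and 0.5% methyl cellulose in H2O (1 mg/mL). Plasma and brain were sampled 30 min post dose, n = 3.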

Mus musculus [17] = test: Anxiolytic activity in CD1 mouse assessed as inhibition of marble burying behavior at 56.6 mg/kg, ip after 30 mins; type: functional, organism-based
Plasma [18] = test: Fraction unbound in mouse plasma; type: ADME, cell-free
[19] = AUC (0 to infinity) in rat at 10 mg/kg, ip; type: ADME, organism-based; design: dose 10 mg/kg, time infinity, route intraperitoneal; conditions: in vivo
in vivo [20] = conditions: rat, ip, 10 mg/kg
[21] = target: 5-hydroxytryptamine receptor 2B (Homo sapiens) (UniProt P41595); test: Antagonist activity at 5HT2B receptor (unknown origin) up to 10 uM
[22] = Volume of distribution at steady state in rat at 0.2 mg/kg, iv administered as cassette dose; type: ADME, organism-based; conditions: in vivo, read-out: Vdss
[23] = target: Metabotropic glutamate receptor 2 (Rattus norvegicus) (UniProt P31421); test: Negative allosteric modulation of rat mGlu2 receptor assessed as calcium mobilization at 30 uM by cell based fluorescence assay; type: functional
Sequence of Metabotropic glutamate receptor 2 (Rattus norvegicus) (P31421 19-872 limits assumed): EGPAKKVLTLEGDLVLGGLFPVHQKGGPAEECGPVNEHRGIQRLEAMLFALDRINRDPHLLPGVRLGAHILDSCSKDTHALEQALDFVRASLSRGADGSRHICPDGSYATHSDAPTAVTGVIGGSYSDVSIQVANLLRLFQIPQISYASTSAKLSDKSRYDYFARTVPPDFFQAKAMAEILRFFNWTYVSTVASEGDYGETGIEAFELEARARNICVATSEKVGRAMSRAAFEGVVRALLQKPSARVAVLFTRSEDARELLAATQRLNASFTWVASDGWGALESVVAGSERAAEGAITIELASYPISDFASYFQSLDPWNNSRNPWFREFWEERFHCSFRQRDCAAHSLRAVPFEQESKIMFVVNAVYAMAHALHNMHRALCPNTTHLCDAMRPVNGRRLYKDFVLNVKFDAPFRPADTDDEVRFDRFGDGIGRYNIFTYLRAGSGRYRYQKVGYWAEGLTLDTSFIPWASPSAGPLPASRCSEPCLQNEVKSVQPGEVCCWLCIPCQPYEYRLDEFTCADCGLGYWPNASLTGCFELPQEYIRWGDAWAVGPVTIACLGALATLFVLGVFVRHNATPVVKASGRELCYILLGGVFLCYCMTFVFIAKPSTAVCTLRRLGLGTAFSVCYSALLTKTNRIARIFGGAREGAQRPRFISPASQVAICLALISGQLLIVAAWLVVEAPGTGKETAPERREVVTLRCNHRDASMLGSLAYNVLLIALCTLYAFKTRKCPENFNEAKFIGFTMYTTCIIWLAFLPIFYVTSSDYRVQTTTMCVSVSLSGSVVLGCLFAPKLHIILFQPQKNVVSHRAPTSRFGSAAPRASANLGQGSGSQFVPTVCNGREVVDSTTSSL
Outline: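 Rat mGlu2 calcium mobilization assay with fluorescence read-out; full concentration-response curve analysis up to 30 μM top concentration.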

[24] = target: Metabotropic glutamate receptor 5 (Rattus norvegicus, UniProt P31424); test: Modulation of rat mGlu5 receptor assessed as calcium mobilization by cell based fluorescence assay; type: functional
Sequence of Metabotropic glutamate receptor 5 (P31424 whole entry): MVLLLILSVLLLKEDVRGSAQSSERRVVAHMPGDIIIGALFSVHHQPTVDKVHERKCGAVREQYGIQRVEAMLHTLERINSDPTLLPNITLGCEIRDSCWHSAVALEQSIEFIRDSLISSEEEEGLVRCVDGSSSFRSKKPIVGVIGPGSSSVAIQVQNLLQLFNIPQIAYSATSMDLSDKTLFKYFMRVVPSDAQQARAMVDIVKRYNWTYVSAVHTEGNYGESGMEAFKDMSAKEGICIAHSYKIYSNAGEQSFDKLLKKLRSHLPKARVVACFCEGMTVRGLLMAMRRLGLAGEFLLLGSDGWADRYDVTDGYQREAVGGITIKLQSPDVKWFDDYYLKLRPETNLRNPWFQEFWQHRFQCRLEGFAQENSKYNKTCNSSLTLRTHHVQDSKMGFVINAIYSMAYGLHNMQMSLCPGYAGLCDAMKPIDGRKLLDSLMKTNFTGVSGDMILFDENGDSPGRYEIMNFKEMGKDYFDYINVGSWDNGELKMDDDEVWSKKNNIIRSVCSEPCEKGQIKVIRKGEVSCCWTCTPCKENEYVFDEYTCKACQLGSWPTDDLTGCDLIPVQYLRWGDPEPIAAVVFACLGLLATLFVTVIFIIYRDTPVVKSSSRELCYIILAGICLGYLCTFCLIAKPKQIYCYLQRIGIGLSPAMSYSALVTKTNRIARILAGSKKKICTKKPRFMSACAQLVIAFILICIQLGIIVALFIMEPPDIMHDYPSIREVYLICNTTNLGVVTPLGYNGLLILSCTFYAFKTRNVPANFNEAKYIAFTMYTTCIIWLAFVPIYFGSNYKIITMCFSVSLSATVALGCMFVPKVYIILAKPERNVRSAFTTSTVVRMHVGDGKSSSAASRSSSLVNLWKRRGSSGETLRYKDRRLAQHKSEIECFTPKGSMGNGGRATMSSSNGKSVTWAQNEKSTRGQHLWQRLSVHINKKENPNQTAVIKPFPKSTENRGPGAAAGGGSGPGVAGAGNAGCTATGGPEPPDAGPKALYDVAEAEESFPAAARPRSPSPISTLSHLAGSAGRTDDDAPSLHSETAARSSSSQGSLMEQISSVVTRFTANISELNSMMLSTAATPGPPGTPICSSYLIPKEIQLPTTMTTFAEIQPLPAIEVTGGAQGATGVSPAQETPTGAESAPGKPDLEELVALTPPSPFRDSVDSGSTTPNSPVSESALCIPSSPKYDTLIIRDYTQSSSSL
Outline: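 Calcium mobilization assay with fluorescence read-out in cells expressing mGlu5; full concentration-response curves; % Glu Max is the amplitude of response with 30 μM test compound as a percentage of the maximal response to 100 μM glutamate; values averaged over n-3.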

Brain [25] = test: Fraction unbound in rat brain; type: ADME, tissue-based
Brain [26] = test: Fraction unbound in mouse brain; type: ADME, tissue-based
Mus musculus [27] = test: Anxiolytic activity in ip dosed CD1 mouse assessed as inhibition of marble burying behavior after 30 mins; type: functional, organism-based
Rattus norvegicus [28] = test: Antidepressant activity in Sprague-Dawley rat assessed as reduction of immobility time at 56.6 mg/kg, ip measured up to 6 mins by forced swim test; type: functional, organism-based
Cytochrome P450 3A4 = Cytochrome P450 3A4 (Homo sapiens, UniProt P08684); test: Inhibition of CYP3A4 in human liver microsomes by cocktail assay; type: ADME; outline: as §1
Sequence of Cytochrome P450 3A4 (P08684 whole entry): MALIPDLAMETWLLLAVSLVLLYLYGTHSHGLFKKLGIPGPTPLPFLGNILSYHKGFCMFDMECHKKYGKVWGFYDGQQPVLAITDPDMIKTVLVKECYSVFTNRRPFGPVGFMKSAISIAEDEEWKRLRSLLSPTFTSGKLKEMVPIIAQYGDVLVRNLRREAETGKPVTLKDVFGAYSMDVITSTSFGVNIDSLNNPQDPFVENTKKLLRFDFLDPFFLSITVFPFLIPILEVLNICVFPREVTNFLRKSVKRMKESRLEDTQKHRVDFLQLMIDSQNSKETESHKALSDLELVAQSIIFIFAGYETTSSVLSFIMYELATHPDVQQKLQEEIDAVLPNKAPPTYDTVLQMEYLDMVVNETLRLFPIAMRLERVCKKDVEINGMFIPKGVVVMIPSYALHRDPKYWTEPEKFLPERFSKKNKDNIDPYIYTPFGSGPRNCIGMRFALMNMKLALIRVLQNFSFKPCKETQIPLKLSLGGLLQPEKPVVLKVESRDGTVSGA

Rattus norvegicus [29] = test: Half life in rat at 1 mg/kg, iv and 3 mg/kg, po; type: ADME, organism-based; conditions: in vivo; outline: as §2
[30] = Oral bioavailability in rat at 3 mg/kg; type: ADME, organism-based; conditions: in vivo

Sequence of Cytochrome P450 2D6 (P10635 whole entry, canonical isoform): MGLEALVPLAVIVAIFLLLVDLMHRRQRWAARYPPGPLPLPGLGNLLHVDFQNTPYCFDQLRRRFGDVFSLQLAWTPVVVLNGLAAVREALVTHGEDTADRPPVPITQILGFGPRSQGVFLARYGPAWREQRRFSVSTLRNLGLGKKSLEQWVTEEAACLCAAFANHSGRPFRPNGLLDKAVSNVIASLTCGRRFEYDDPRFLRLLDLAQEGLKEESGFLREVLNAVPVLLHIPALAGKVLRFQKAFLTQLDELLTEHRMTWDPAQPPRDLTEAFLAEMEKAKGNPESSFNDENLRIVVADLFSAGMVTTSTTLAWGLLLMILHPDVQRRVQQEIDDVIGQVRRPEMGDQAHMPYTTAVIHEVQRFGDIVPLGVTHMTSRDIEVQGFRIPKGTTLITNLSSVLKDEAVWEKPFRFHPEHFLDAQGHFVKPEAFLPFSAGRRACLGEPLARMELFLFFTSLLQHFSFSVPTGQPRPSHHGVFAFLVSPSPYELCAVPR

Q: Which clearance [1] does the source give for `C[C@@H]1CN(c2cccnc2F)C(=O)c2cc(COc3ccc(Cl)cn3)nn21` here?
A: Its clearance is 37 mL/min/kg.

Q: What about the IC50 (Cytochrome P450 2D6) of the same compound?
A: Its IC50 is over 30 µM.

Q: What about the Activity [2] of the same compound?
A: Its Activity is “inactive”.

Q: And the Vd [3]?
A: The Vd was 1.4 L/kg.

Q: And the AUC(0-inf) [4]?
A: The AUC(0-inf) was 7.26 µM·h.

Q: And the Fu (Plasma [5])?
A: The Fu was 0.083.

Q: What about the clearance [6] of the same compound?
A: Its clearance is 30 mL/min/kg.

Q: What about the Papp (MDCK [7]) of the same compound?
A: Its Papp is 45 ×10⁻⁶ cm/s.

Q: What about the IC50 (Cytochrome P450 2C9) of the same compound?
A: Its IC50 is 25.6 µM.

Q: And the Activity [8]?
A: Its Activity is 1.71%.

Q: And the Cmax [9]?
A: The Cmax was 4.48 µM.

Q: What about the IC50 [10] of the same compound?
A: Its IC50 is 392 nM.

Q: And the IC50 (Cytochrome P450 1A2)?
A: Its IC50 is over 30 µM.

Q: What about the Cmax [11] of the same compound?
A: The Cmax was 4.57 µM.

Q: What about the Tmax (in vivo [12]) of the same compound?
A: The Tmax was 30 min.

Q: What about the Papp (MDCK [13]) of the same compound?
A: Its Papp is 49.9 ×10⁻⁶ cm/s.

Q: What about the inhibition [14] of the same compound?
A: The inhibition was 65%.

Q: And the half-life [15]?
A: Its half-life is 42 min.

Q: And the concentration at 0.5 h [16]?
A: The concentration at 0.5 h was 2290 nM.

Q: And the inhibition (Mus musculus [17])?
A: Its inhibition is “Active”.

Q: What about the Fu (Plasma [18]) of the same compound?
A: The Fu was 0.163.

Q: What about the AUC(0-inf) [19] of the same compound?
A: The AUC(0-inf) was 11.5 µM·h.

Q: And the Tmax (in vivo [20])?
A: The Tmax was 12.3 min.

Q: What about the Activity [21] of the same compound?
A: The Activity was “Active”.

Q: What about the Vd [22] of the same compound?
A: The Vd was 1.6 L/kg.

Q: What about the Activity [23] of the same compound?
A: The Activity was “inactive”.

Q: And the EC50 [24]?
A: The EC50 was over 30 µM.

Q: What about the Fu (Brain [25]) of the same compound?
A: Its Fu is 0.052.

Q: What about the Fu (Brain [26]) of the same compound?
A: Its Fu is 0.035.

Q: And the inhibition (Mus musculus [27])?
A: The inhibition was “Dose-dependent effect”.

Q: What about the Activity (Rattus norvegicus [28]) of the same compound?
A: The Activity was “Active”.

Q: What about the IC50 (Cytochrome P450 3A4) of the same compound?
A: Its IC50 is over 30 µM.

Q: What about the t1/2 (Rattus norvegicus [29]) of the same compound?
A: The t1/2 was 49 min.

Q: And the bioavailability [30]?
A: Its bioavailability is 60%.

From ChEMBL document CHEMBL3616441, “Discovery of a Selective and CNS Penetrant Negative Allosteric Modulator of Metabotropic Glutamate Receptor Subtype 3 with Antidepressant and Anxiolytic Activity in Rodents” (J Med Chem, 2015)
